Laboratory results as given in ChEMBL document CHEMBL3576849, “De Novo Conception of Small Molecule Modulators Based on Endogenous Peptide Ligands: Pyrrolodiazepin-2-one γ-Turn Mimics That Differentially Modulate Urotensin II Receptor-Mediated Vasoconstriction ex Vivo” (J Med Chem, 2015).
Active and inactive are the calls of the source. No cut-off for these calls is given here.

Key:
[1] = biological target: T1, Urotensin-2 receptor (Rattus norvegicus) (UniProt P49684); experiment: Modulation of urotensin-2 receptor in Sprague-Dawley rat thoracic aortic ring assessed as urotensin-2 related peptide Emax for induction of aortic ring contraction at 10 uM preincubated for 15 mins followed by urotensin-2 related peptide addition (reference value: 132 +/- 4%)
T1 sequence (whole entry): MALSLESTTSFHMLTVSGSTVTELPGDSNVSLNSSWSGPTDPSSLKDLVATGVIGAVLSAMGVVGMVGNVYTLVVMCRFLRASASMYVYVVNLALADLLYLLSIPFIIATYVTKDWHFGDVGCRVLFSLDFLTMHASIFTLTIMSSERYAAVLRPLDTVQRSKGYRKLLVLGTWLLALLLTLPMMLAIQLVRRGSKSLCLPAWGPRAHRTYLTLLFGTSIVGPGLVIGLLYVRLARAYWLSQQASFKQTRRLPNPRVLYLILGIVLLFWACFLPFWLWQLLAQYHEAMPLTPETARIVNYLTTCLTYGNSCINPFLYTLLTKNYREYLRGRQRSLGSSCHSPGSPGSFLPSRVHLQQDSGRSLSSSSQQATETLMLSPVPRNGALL

[2] = biological target: T1, Urotensin-2 receptor (Rattus norvegicus); experiment: Agonist activity at urotensin-2 receptor in Sprague-Dawley rat thoracic aortic ring assessed as induction of aortic ring contraction at 10 to 100 uM
In short: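 Thoracic aortic rings from adult male Sprague-Dawley rats (250–300 g, killed by CO2 asphyxiation); analog added alone to the organ chamber at 10 or 100 µM to test for contraction. 40 mM KCl contractions served as control at start and end. Run at least in triplicate.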

[3] = biological target: T1, Urotensin-2 receptor (Rattus norvegicus); experiment: Modulation of urotensin-2 receptor in Sprague-Dawley rat thoracic aortic ring assessed as human urotensin-2 Emax for induction of aortic ring contraction at 10 uM preincubated for 15 mins followed by human urotensin-2 addition (reference value: 116 +/- 3%)
In short: (§1)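 Thoracic aortic rings from adult male Sprague-Dawley rats (250–300 g, killed by CO2). Rings were exposed to test compound for 15 min, then cumulative hUII concentration-response curves were run (10-10–3.10-6 M). Contraction is expressed as % of the 40 mM KCl response, with KCl given at the start and end. EC50/pEC50/Emax come from a variable-slope sigmoidal fit. At least triplicate.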

[4] = biological target: T2, Urotensin-2 receptor (Homo sapiens) (UniProt Q9UKP6); experiment: Displacement of [125I]-human urotensin-2 from human urotensin-2 receptor expressed in CHO cells at 100 uM after 90 mins by gamma counting analysis relative to control; assay type: cell-based
T2 sequence (whole entry): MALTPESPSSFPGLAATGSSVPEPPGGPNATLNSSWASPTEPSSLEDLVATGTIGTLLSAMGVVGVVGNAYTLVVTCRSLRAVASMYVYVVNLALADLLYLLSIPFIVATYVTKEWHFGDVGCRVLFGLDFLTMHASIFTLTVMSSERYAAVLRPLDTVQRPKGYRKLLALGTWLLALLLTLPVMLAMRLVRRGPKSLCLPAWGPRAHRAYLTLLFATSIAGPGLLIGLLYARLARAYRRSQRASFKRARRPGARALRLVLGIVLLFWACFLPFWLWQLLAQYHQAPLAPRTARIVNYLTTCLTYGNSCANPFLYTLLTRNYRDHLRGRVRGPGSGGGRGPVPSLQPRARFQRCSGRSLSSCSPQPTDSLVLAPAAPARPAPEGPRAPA
In short: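 Incubated 90 min at room temperature with 100 µM compound plus 0.2 nM 125I-hUII (chloramine-T labelled). Cells washed and lysed, bound radioactivity gamma-counted. Reported as % of specific binding without competitor; nonspecific binding defined with 10 µM hUII. At least triplicate.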

[5] = biological target: T1, Urotensin-2 receptor (Rattus norvegicus); experiment: Noncompetitive antagonist activity at urotensin-2 receptor in Sprague-Dawley rat thoracic aortic ring assessed as reduction in human urotensin-2-induced response at 4 uM by double reciprocal plot analysis
[6] = biological target: T1, Urotensin-2 receptor (Rattus norvegicus); experiment: Modulation of urotensin-2 receptor in Sprague-Dawley rat thoracic aortic ring assessed as human urotensin-2 Emax for induction of aortic ring contraction at 14 uM preincubated for 15 mins followed by human urotensin-2 addition (reference value: 116 +/- 3%)
[7] = biological target: T1, Urotensin-2 receptor (Rattus norvegicus); experiment: Modulation of urotensin-2 receptor in Sprague-Dawley rat thoracic aortic ring assessed as urotensin-2 related peptide Emax for induction of aortic ring contraction at 14 uM preincubated for 15 mins followed by urotensin-2 related peptide addition (reference value: 132 +/- 4%)
[8] = biological target: T1, Urotensin-2 receptor (Rattus norvegicus); experiment: Modulation of urotensin-2 receptor in Sprague-Dawley rat thoracic aortic ring assessed as human urotensin-2 Emax for induction of aortic ring contraction at 1 uM preincubated for 15 mins followed by human urotensin-2 addition (reference value: 116 +/- 3%)
[9] = biological target: T1, Urotensin-2 receptor (Rattus norvegicus); experiment: Modulation of urotensin-2 receptor in Sprague-Dawley rat thoracic aortic ring assessed as human urotensin-2 Emax for induction of aortic ring contraction at 4 uM preincubated for 15 mins followed by human urotensin-2 addition (reference value: 116 +/- 3%)
Rattus norvegicus = species on record: Rattus norvegicus; experiment: Modulation of […] in Sprague-Dawley rat thoracic aortic ring assessed as change in human endothelin-1-induced aortic ring contraction at 1.4 x 10^-5 M
[10] = biological target: T1, Urotensin-2 receptor (Rattus norvegicus); experiment: Modulation of urotensin-2 receptor in Sprague-Dawley rat thoracic aortic ring assessed as reduction of human urotensin-2-induced aortic ring contraction preincubated for 15 mins followed by human urotensin-2 addition
[11] = biological target: T2, Urotensin-2 receptor (Homo sapiens); experiment: Induction of [125I]-human urotensin-2 binding to human urotensin-2 receptor expressed in CHO cells at 100 uM after 90 mins by gamma counting analysis relative to control; assay type: cell-based
In short: (§2)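 Whole CHO cells stably expressing human UT, plated at 150,000 cells/well, incubated with test compound (100 µM) and 0.2 nM 125I-hUII for 90 min at room temperature. Cells were washed and lysed, and bound radioactivity was gamma-counted. Results are % of specific binding without competitor. Non-specific binding was defined with 10 µM hUII. At least triplicate; mean ± S.E.M.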

[12] = biological target: T1, Urotensin-2 receptor (Rattus norvegicus); experiment: Modulation of urotensin-2 receptor in Sprague-Dawley rat thoracic aortic ring assessed as human urotensin-2 Emax for induction of aortic ring contraction at 8 uM preincubated for 15 mins followed by human urotensin-2 addition (reference value: 116 +/- 3%); in short: as §1
[13] = biological target: T2, Urotensin-2 receptor (Homo sapiens); experiment: Effect on [125I]-human urotensin-2 binding to human urotensin-2 receptor expressed in CHO cells at 100 uM after 90 mins by gamma counting analysis relative to control; assay type: cell-based; in short: as §2
[14] = biological target: T1, Urotensin-2 receptor (Rattus norvegicus); experiment: Modulation of urotensin-2 receptor in Sprague-Dawley rat thoracic aortic ring assessed as urotensin-2 related peptide Emax for induction of aortic ring contraction at 8 uM preincubated for 15 mins followed by urotensin-2 related peptide addition (reference value: 132 +/- 4%)
[15] = biological target: T1, Urotensin-2 receptor (Rattus norvegicus); experiment: Modulation of urotensin-2 receptor in Sprague-Dawley rat thoracic aortic ring assessed as urotensin-2 related peptide Emax for induction of aortic ring contraction at 15 uM preincubated for 15 mins followed by urotensin-2 related peptide addition (reference value: 132 +/- 4%)
[16] = biological target: T1, Urotensin-2 receptor (Rattus norvegicus); experiment: Modulation of urotensin-2 receptor in Sprague-Dawley rat thoracic aortic ring assessed as human urotensin-2 Emax for induction of aortic ring contraction at 15 uM preincubated for 15 mins followed by human urotensin-2 addition (reference value: 116 +/- 3%); in short: as §1
[17] = biological target: T1, Urotensin-2 receptor (Rattus norvegicus); experiment: Modulation of urotensin-2 receptor in Sprague-Dawley rat thoracic aortic ring assessed as human urotensin-2 Emax for induction of aortic ring contraction at 11 uM preincubated for 15 mins followed by human urotensin-2 addition (reference value: 116 +/- 3%)
[18] = biological target: T1, Urotensin-2 receptor (Rattus norvegicus); experiment: Modulation of urotensin-2 receptor in Sprague-Dawley rat thoracic aortic ring assessed as urotensin-2 related peptide Emax for induction of aortic ring contraction at 11 uM preincubated for 15 mins followed by urotensin-2 related peptide addition (reference value: 132 +/- 4%)

| Activity [2] | inhibition [4] | SMILES | Emax [1] | Emax [3] | Activity [13] | further results |
| --- | --- | --- | --- | --- | --- | --- |
| inactive | 25% | NCCCC[C@@H]1N[C@H](c2ccc3ccccc3c2)c2[nH]c(C(=O)O)cc2N(CCc2ccc(O)cc2)C1=O | 217% | 175% | – | – |
| inactive | 25% | NCCCC[C@@H]1N[C@H](c2ccc(-c3ccccc3)cc2)c2[nH]c(C(=O)O)cc2N(CCc2ccc(O)cc2)C1=O | – | – | – | Kb [5]: 2.9 µM; pKb [5]: 5.54; Emax [6]: 0%; Emax [7]: 185%; Emax [8]: 92%; Emax [9]: 63%; Activity (Rattus norvegicus): inactive; Activity [10]: Dose-dependent effect |
| inactive | 25% | NCCCC[C@@H]1N[C@@H](c2ccc3ccccc3c2)c2[nH]c(C(=O)O)cc2N(CCc2ccc(O)cc2)C1=O | 107% | 194% | – | – |
| inactive | 25% | NCCC[C@@H]1N[C@@H](c2cccc3ccccc23)c2[nH]c(C(=O)O)cc2N(CCc2ccc(O)cc2)C1=O | 238% | 148% | – | – |
| inactive | 25% | NCCC[C@@H]1N[C@H](c2cccc3ccccc23)c2[nH]c(C(=O)O)cc2N(CCc2ccc(O)cc2)C1=O | 210% | 139% | – | – |
| inactive | – | NCCCC[C@@H]1N[C@@H](c2ccc(-c3ccccc3)cc2)c2[nH]c(C(=O)O)cc2N(CCc2ccc(O)cc2)C1=O | – | – | inactive | Emax [6]: 121%; Emax [7]: 113% |
| inactive | – | NCCC[C@@H]1N[C@H](c2ccc(-c3ccccc3)cc2)c2[nH]c(C(=O)O)cc2N(CCc2ccc(O)cc2)C1=O | – | – | inactive | Emax [17]: 162%; Emax [18]: 139% |

| SMILES | Activity [2] | inhibition [4] | Emax [1] | Emax [3] | Activity [13] | further results |
| --- | --- | --- | --- | --- | --- | --- |
| NCCC[C@@H]1N=C(c2ccc(-c3ccccc3)cc2)c2[nH]c(C(=O)O)cc2N(CCc2ccc(O)cc2)C1=O | inactive | – | 93% | 97% | – | Activity [11]: 117% |
| NCCCC[C@@H]1N=C(c2cccc3ccccc23)c2[nH]c(C(=O)O)cc2N(CCc2ccc(O)cc2)C1=O | inactive | – | – | – | inactive | Emax [12]: 123%; Emax [14]: 60% |
| NCCCC[C@@H]1N=C(c2ccc(-c3ccccc3)cc2)c2[nH]c(C(=O)O)cc2N(CCc2ccc(O)cc2)C1=O | inactive | – | – | – | inactive | Emax [15]: 110%; Emax [16]: 128% |
| NCCC[C@@H]1N=C(c2ccc3ccccc3c2)c2[nH]c(C(=O)O)cc2N(CCc2ccc(O)cc2)C1=O | inactive | – | 142% | 70% | inactive | – |
| NCCCC[C@@H]1N=C(c2ccc3ccccc3c2)c2[nH]c(C(=O)O)cc2N(CCc2ccc(O)cc2)C1=O | inactive | – | 51% | 80% | inactive | – |
| NCCC[C@@H]1N=C(c2cccc3ccccc23)c2[nH]c(C(=O)O)cc2N(CCc2ccc(O)cc2)C1=O | inactive | – | 46% | 74% | inactive | – |
